Test results from BindingDB's records for doi:10.1016/j.bmc.2020.115710 (Indiana University School of Medicine, 2020).

Assays:
Co-chaperonin GroES [1] = target: T1, Co-chaperonin GroES (Escherichia coli, UniProt Q7BGE6); experiment: Inhibition of Escherichia coli GroEL/ES assessed as inhibition of native malate dehydrogenase treated after denatured malate dehydrogenase completely refold
T1 sequence (Q7BGE6 whole entry): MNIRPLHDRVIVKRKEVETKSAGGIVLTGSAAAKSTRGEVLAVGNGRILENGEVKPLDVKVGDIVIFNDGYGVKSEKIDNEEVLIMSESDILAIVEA
How it was run: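 Counter-screen on native MDH activity: compounds are added only after GroEL/ES has fully refolded the denatured MDH, so the assay flags compounds that act on the MDH reporter reaction itself. IC50 values are averages from at least five replicates. […] DMSO serves as the negative control.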

Co-chaperonin GroES [2] = target: T1, Co-chaperonin GroES; experiment: Inhibition of Escherichia coli GroEL/ES assessed as inhibition of native malate dehydrogenase treated after denatured malate dehydrogenase completely refold in presence of NfsB nitroreductase
How it was run: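 Native MDH counter-screen with 10 µg/mL E. coli NfsB nitroreductase added to the initial GroEL/ES-dMDH solution. Compounds are added after the EDTA quench, then incubated 10 min at 37°C with NADH to bioactivate nitrofurans. Compounds in the reporter step span 56 µM to 25 nM (3-fold series).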

SMILES	IC50 (Co-chaperonin GroES [1])	IC50 (Co-chaperonin GroES [2])
O=C(N/N=C/c1ccc([N+](=O)[O-])o1)c1ccccc1	> 63 µM	> 56 µM
O=C(N/N=C/c1ccc([N+](=O)[O-])o1)c1cccs1	> 63 µM	> 56 µM
O=C(N/N=C/c1ccc([N+](=O)[O-])o1)c1ccncc1 [N-[(E)-(5-nitro-2-furanyl)methylideneamino]-4-pyridinecarboxamide]	> 63 µM	> 56 µM
COc1ccc(C(=O)N/N=C/c2ccc([N+](=O)[O-])o2)cc1	> 63 µM	> 56 µM
O=C(N/N=C/c1ccc([N+](=O)[O-])o1)c1ccc(Cl)s1	> 63 µM	> 56 µM
O=C(N/N=C/c1ccc([N+](=O)[O-])o1)c1ccc(O)cc1 [NIFUROXAZIDE]	> 63 µM	> 56 µM
O=C1CN(/N=C/c2ccc([N+](=O)[O-])o2)C(=O)N1 [MLS000028500]	> 63 µM	> 56 µM
CN(C)c1ccc(C(=O)N/N=C/c2ccc([N+](=O)[O-])o2)cc1	> 63 µM	> 56 µM
